Reference: publication PMC3080470 (Biopharmaceutics & drug disposition, 2011)
Where two headings read alike, the source gives them in different places. Marks after values point to notes of the source that are not given here. Numbered stars: 1 amine (or outer) side, 2 acyl side, 3 side chain; on linkers, the order of the positions; unused ones are H or OH. Bridge positions count the residues as written; N and C are the ends. Square brackets hold non-standard residues; d marks the D form. Peptide text beside a SMILES is read from it. * marks the point of attachment. hTyr(3S-OH,4S-OH,3'-OSO3H) = N[C@H](C(=O)O)[C@H](O)[C@@H](O)c1ccc(O)c(OS(=O)(=O)O)c1; Orn(4R-OH,5R-OH) = O=C([C@H](C[C@@H](O)[C@@H](O)N[*:3])N[*:1])[*:2]; Pro(3S-OH,4S-Me) = C[C@H]1CN[C@H](C(=O)O)[C@H]1O; X1 = CCCCCOc1ccc(-c2cc(-c3ccc(C(=O)*)cc3)no2)cc1; Gln(3R-OH) = NC(=O)C[C@@H](O)[C@H](N)C(=O)O; Hyp = O=C(O)[C@@H]1C[C@@H](O)CN1

Tests used:
[1] = cited from earlier work
[2] = adult; well-stirred model, fu 0.004, QH 21 ml/min/kg; ref Yanni et al. [8]; cited from earlier work
[3] = cited from earlier work; remark: listed apart in the source
[4] = test system: sandwich-cultured human hepatocytes; settings: cited from earlier work
[5] = Micafungin serum fraction unbound by equilibrium dialysis; type: in vitro ADME; settings: human, pH 7.4
How it was run: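 Serum from neonates (23–40 wk gestation, postnatal 1–52 days, 0.6–3.5 kg; n=6) or adults (n=6) spiked with 10 μM test compound. Dialysed against an equal volume of 100 mM sodium phosphate, pH 7.4, for 4.5 hr at 37°C with 100 rpm shaking. Both sides quantified by HPLC-fluorescence (ex 273/em 464 nm) with diclofenac internal standard and matrix-matched calibration. fu = buffer/serum concentration.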

[6] = human adult, ref Yanni et al. [8]

Compound	plasma protein binding ([1]; in humans and animals) [%]	binding to plasma proteins ([1]; stated in abstract, no reference given) [%]	Calculated Biliary Cl [2] [mL/min/kg]	Calculated Plasma Cl [2] [mL/min/kg]	Observed Biliary Cl [3, 6] [mL/min/kg]	Observed Plasma Cl [3, 6] [mL/min/kg]	Observed Plasma Cl ([3]; human neonate, ref Heresi et al. [5])	share of plasma clearance that occurs via biliary elimination of the parent drug ([3]; pharmacokinetic studies with 14C-micafungin)	Intrinsic Biliary Cl ([4]; adult, sandwich-cultured human hepatocytes, B-CLEAR, ref Yanni et al. [8]) [µL/min/mg]	Intrinsic Accumulation Cl ([4]; adult, sandwich-cultured human hepatocytes, ref Yanni et al. [8]) [µL/min/mg]	In vitro intrinsic accumulation Cl ([4]; sandwich-cultured human hepatocytes from adult liver donors, no albumin) [µL/min/mg]	fraction unbound at 4.5 hr, 10 μM ([5]; serum from adults)	fraction unbound at 4.5 hr, 10 μM ([5]; serum from neonates)	unbound fraction in blood [1]	clearance in neonates (< 3 months) compared to older children (2-11y) ([3]; human)
CCCCCOc1ccc(-c2cc(-c3ccc(C(=O)N[C@H]4C[C@@H](O)[C@@H](O)NC(=O)[C@@H]5[C@@H](O)[C@@H](C)CN5C(=O)[C@H]([C@H](O)CC(N)=O)NC(=O)[C@H]([C@H](O)[C@@H](O)c5ccc(O)c(OS(=O)(=O)O)c5)NC(=O)[C@@H]5C[C@@H](O)CN5C(=O)[C@H]([C@@H](C)O)NC4=O)cc3)no2)cc1 [Micafungin] (X1-[Orn(4R-OH,5R-OH)]T[Hyp][hTyr(3S-OH,4S-OH,3'-OSO3H)][Gln(3R-OH)][Pro(3S-OH,4S-Me)]; lactam 1-C)	> 99	> 99.5	0.101 ± 0.062	0.175 ± 0.012	0.160	0.229	0.622 ^# ml/min/kg	approximately 90%	14 ± 9	24 ± 2	23.5 ± 1.6	0.004	0.033		
Caspofungin														about 3.5%	significantly lower
